Measurements: ChEMBL document CHEMBL3861960, “Leoligin, the Major Lignan from Edelweiss (Leontopodium nivale subsp. alpinum), Promotes Cholesterol Efflux from THP-1 Macrophages” (J Nat Prod, 2016)
Activity calls are given as the source filed them. The calls are words filed in the database; no cut-off is given here.

Assays:
[1] = Cytotoxicity against human THP1 cells assessed as decrease in cell viability at 1 to 20 uM after 24 hrs by resazurin assay; type: toxicity, cell-based; conditions: thp-1, 24 h
In short: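 THP-1 cells kept in RPMI-1640 with 10% heat-inactivated FBS, penicillin/streptomycin and 2 mM L-glutamine, then differentiated to macrophages with 200 nM PMA for 72 h. Exposed to compound for 24 h. Viability read by resazurin conversion as fluorescence (ex 535 nm, em 580 nm). Digitonin 50 μg/mL served as cytotoxic control. Mean ± SD of four independent experiments; one-way ANOVA with Bonferroni test against DMSO.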

[2] = system: THP-1; experiment: Induction of apo-A1-mediated cholesterol efflux from [3H]-cholesterol labeled human THP1 cells preincubated for 24 hrs followed by apo A1 addition measured after 6 hrs by scintillation counting method; type: functional, cell-based
In short: (§1)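 Differentiated THP-1 macrophages loaded with [3H]-cholesterol for 24 h in the presence of compound, or pioglitazone 10 μM as positive control. Medium then replaced with serum-free RPMI containing compound, with or without acceptor (10 μg/mL apo A1 or 1% human plasma from fasted volunteers), for 6 h. Efflux % = extracellular/total cpm with acceptor minus without acceptor, ×100, by scintillation counting. Three independent experiments.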

[3] = system: THP-1; experiment: Induction of 1% human plasma-mediated cholesterol efflux from [3H]-cholesterol labeled human THP1 cells at 10 uM preincubated for 24 hrs followed by 1% human plasma addition measured after 6 hrs by scintillation counting method; type: functional; in short: as §1
[4] = Upregulation of ABCA1 protein expression in human THP1 cells at 10 uM after 24 hrs by Western blot method; type: functional, cell-based; conditions: THP-1
In short: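 THP-1 macrophages treated for 24 h with 10 μM compound, 10 μM pioglitazone or DMSO, then lysed in NP40 buffer (150 mM NaCl, 50 mM HEPES pH 7.4, 1% NP40) with protease and phosphatase inhibitors. 20 μg protein separated by SDS-PAGE and immunoblotted for ABCA1 with β-actin, ECL detection. Densitometry from four independent experiments.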

[5] = Upregulation of ABCG1 protein expression in human THP1 cells at 10 uM after 24 hrs by Western blot method; type: functional, cell-based; conditions: THP-1
In short: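 PMA-differentiated THP-1 macrophages (200 nM PMA, 72 h) exposed to 10 μM agent or DMSO vehicle for 24 h. Lysis in NP40 buffer with protease inhibitors, then Bradford protein assay. 20 μg protein run on SDS-PAGE, blotted to PVDF and probed with anti-ABCG1, β-actin as reference. ECL band densitometry from four independent experiments.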

[6] = Upregulation of ABCA1 mRNA expression in human THP1 cells at 10 uM after 24 hrs by qPCR method relative to control; type: functional, cell-based; conditions: THP-1
In short: (§2)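 THP-1 macrophages treated for 24 h with 10 μM compound, 10 μM pioglitazone or DMSO. Total RNA extracted and converted to cDNA; ABCA1 or ABCG1 measured by SYBR Green qPCR and expressed relative to 18S. Mean ± SD of four independent experiments; one-way ANOVA with Bonferroni test against DMSO.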

[7] = Upregulation of ABCG1 mRNA expression in human THP1 cells at 10 uM after 24 hrs by qPCR method relative to control; type: functional, cell-based; conditions: THP-1; in short: as §2
[8] = system: THP-1; experiment: Suppression of ABCA1 mRNA degradation in human THP1 cells at 10 uM in presence of de novo gene transcription inhibitor actinomycin D at 2 hrs by qPCR method; type: functional, cell-based
In short: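 Differentiated THP-1 macrophages treated with 10 μM compound or DMSO for 24 h, then given 5 μg/mL actinomycin D and lysed at set time points. Total RNA extracted and reverse-transcribed; ABCA1 mRNA measured by SYBR Green qPCR normalised to 18S. Four independent experiments.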

[9] = system: THP-1; experiment: Effect on GOLGA5 protein expression in human THP1 cells at 10 uM after 24 hrs by proteome analysis relative to control; type: functional
In short: (§3)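 PMA-differentiated THP-1 macrophages given 10 μM compound or DMSO for 24 h, then lysed in TRIzol. Proteins reduced with DTT, alkylated with iodoacetamide, digested with trypsin (1:50 w/w) for 16 h at 30 °C. Biological replicates pooled, analysed by LC-MS/MS on an Orbitrap Velos Pro with a 4 h gradient, FDR ≤0.05. Only unique peptides used; log2 peptide ratios averaged per protein and tested by one-sample t test versus vehicle.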

[10] = system: THP-1; experiment: Effect on EVI2B protein expression in human THP1 cells at 10 uM after 24 hrs by proteome analysis relative to control; type: functional; in short: as §3
[11] = system: THP-1; experiment: Effect on MYL12A protein expression in human THP1 cells at 10 uM after 24 hrs by proteome analysis relative to control; type: functional; in short: as §3
[12] = system: THP-1; experiment: Effect on SMO protein expression in human THP1 cells at 10 uM after 24 hrs by proteome analysis relative to control; type: functional; in short: as §3
[13] = system: THP-1; experiment: Effect on MYL12B protein expression in human THP1 cells at 10 uM after 24 hrs by proteome analysis relative to control; type: functional; in short: as §3
[14] = system: THP-1; experiment: Effect on MAN2A1 protein expression in human THP1 cells at 10 uM after 24 hrs by proteome analysis relative to control; type: functional; in short: as §3
[15] = system: THP-1; experiment: Effect on OR1M1 protein expression in human THP1 cells at 10 uM after 24 hrs by proteome analysis relative to control; type: functional; in short: as §3
[16] = system: THP-1; experiment: Effect on RAB4A protein expression in human THP1 cells at 10 uM after 24 hrs by proteome analysis relative to control; type: functional; in short: as §3
[17] = system: THP-1; experiment: Effect on MCM9 protein expression in human THP1 cells at 10 uM after 24 hrs by proteome analysis relative to control; type: functional; in short: as §3
[18] = system: THP-1; experiment: Effect on CD44 protein expression in human THP1 cells at 10 uM after 24 hrs by proteome analysis relative to control; type: functional; in short: as §3
[19] = system: THP-1; experiment: Effect on SHMT1 protein expression in human THP1 cells at 10 uM after 24 hrs by proteome analysis relative to control; type: functional; in short: as §3
[20] = system: THP-1; experiment: Effect on LAMP1 protein expression in human THP1 cells at 10 uM after 24 hrs by proteome analysis relative to control; type: functional; in short: as §3
[21] = system: THP-1; experiment: Effect on PTPRC protein expression in human THP1 cells at 10 uM after 24 hrs by proteome analysis relative to control; type: functional; in short: as §3
[22] = system: THP-1; experiment: Effect on NCSTN protein expression in human THP1 cells at 10 uM after 24 hrs by proteome analysis relative to control; type: functional; in short: as §3
[23] = system: THP-1; experiment: Effect on CPA3 protein expression in human THP1 cells at 10 uM after 24 hrs by proteome analysis relative to control; type: functional; in short: as §3
[24] = system: THP-1; experiment: Effect on MGA protein expression in human THP1 cells at 10 uM after 24 hrs by proteome analysis relative to control; type: functional; in short: as §3
[25] = system: THP-1; experiment: Effect on PAIP2 protein expression in human THP1 cells at 10 uM after 24 hrs by proteome analysis relative to control; type: functional; in short: as §3

C/C=C(/C)C(=O)OC[C@H]1[C@@H](Cc2ccc(OC)c(OC)c2)CO[C@@H]1c1ccc(OC)c(OC)c1
Activity [1]: Non-Toxic | Activity [2]: Dose-dependent effect | Activity [3]: Active | Activity [4]: Active | Activity [5]: Active | fold change (FC) [6]: 2.4 | fold change (FC) [7]: 3.8 | Activity [8]: Active | fold change (FC) [9]: 2.3 | fold change (FC) [10]: 2.3 | fold change (FC) [11]: 2.2 | fold change (FC) [12]: 2.1 | fold change (FC) [13]: 2 | fold change (FC) [14]: 2 | fold change (FC) [15]: 2 | fold change (FC) [16]: 1.9 | fold change (FC) [17]: 1.9 | fold change (FC) [18]: 1.8 | fold change (FC) [19]: 1.8 | fold change (FC) [20]: 1.8 | fold change (FC) [21]: 1.7 | fold change (FC) [22]: 1.7 | fold change (FC) [23]: 1.7 | fold change (FC) [24]: 1.7 | fold change (FC) [25]: 1.7
